This is an account of results in ChEMBL document CHEMBL4177719, “Synthesis and evaluation of biaryl derivatives for structural characterization of selective monoamine oxidase B inhibitors toward Parkinson's disease therapy” (Bioorg Med Chem, 2018).

Data set [1] has as its target T1, Amine oxidase [flavin-containing] B (Homo sapiens, UniProt P27338).
T1 sequence (P27338 whole entry): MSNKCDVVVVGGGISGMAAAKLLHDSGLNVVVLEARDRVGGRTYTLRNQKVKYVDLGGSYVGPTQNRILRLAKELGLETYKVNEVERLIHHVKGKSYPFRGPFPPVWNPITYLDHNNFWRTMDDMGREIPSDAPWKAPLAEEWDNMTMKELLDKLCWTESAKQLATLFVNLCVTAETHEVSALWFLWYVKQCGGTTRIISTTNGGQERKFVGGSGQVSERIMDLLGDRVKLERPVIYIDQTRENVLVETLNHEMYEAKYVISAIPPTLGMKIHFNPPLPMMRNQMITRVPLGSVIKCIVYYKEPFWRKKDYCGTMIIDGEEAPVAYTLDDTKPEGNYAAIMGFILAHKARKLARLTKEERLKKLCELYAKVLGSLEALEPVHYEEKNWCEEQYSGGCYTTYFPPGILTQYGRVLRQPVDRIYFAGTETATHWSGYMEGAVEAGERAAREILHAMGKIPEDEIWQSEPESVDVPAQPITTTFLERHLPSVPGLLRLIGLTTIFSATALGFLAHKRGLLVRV
Description: Inhibition of recombinant human MAO-B using benzylamine as substrate preincubated for 15 mins followed by substrate addition measured after 20 mins by amplex red reagent based spectrophotometric assay.

In data set [2] the target is T2, Amine oxidase [flavin-containing] A (Homo sapiens, UniProt P21397).
T2 sequence (P21397 whole entry): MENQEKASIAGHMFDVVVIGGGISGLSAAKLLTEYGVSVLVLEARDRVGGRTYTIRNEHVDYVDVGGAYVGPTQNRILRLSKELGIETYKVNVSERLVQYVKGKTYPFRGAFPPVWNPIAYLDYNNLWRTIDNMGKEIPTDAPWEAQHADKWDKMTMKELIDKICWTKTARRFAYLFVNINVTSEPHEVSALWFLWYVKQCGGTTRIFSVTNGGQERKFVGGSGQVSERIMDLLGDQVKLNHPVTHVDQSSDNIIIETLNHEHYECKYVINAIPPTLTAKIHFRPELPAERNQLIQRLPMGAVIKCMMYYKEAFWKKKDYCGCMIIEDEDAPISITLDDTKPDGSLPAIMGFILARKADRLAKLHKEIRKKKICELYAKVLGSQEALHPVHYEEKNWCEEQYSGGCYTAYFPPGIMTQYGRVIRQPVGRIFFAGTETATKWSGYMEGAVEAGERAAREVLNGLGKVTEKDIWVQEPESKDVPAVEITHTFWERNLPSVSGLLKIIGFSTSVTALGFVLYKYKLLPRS
Nature of the data set: Inhibition of recombinant human MAO-A using p-tyramine as substrate preincubated for 15 mins followed by substrate addition measured after 20 mins by amplex red reagent based spectrophotometric assay. In short, it runs like this: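 Recombinant human MAO-A with compounds at final 10⁻⁵–10 µM, preincubated 15 min at 37 °C in 50 mM sodium phosphate, pH 7.4. Reaction started by adding 200 µM Amplex Red, 2 U/mL horseradish peroxidase and 2 mM p-tyramine. IC50 came from dose-response curves in quadruplicate, as mean ± S.E.M.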

For data set [3], the species on record is Homo sapiens. Nature of the data set: Selectivity index, ratio of IC50 for recombinant human MAO-A to IC50 for recombinant human MAO-B.
The target of data set [4] is T1, Amine oxidase [flavin-containing] B. Description: Competitive inhibition of recombinant human MAO-B assessed as Vmax for substrate using varying level of benzylamine substrate preincubated for 15 mins followed by substrate addition measured after 20 mins by Lineweaver-Burk plot analysis. Summed up:
(§1)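 Recombinant human MAO-B with benzylamine at 0.065, 0.125, 0.25, 0.5, 1, 2 and 4 mM, with inhibitor at 0, 0.3, 1 and 3 nM. Amplex Red/HRP H2O2-coupled fluorescence in 50 mM sodium phosphate pH 7.4 at 37 °C. Initial rates taken from progression curves; Lineweaver-Burk double-reciprocal analysis.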

Data set [5] has the same target. Nature of the data set: Competitive inhibition of recombinant human MAO-B using varying level of benzylamine substrate preincubated for 15 mins followed by substrate addition measured after 20 mins by Lineweaver-Burk plot analysis. In short, it runs like this: as §1
Data set [6] concerns Mus musculus. Nature of the data set: Anti-parkinson's activity in MPTP-induced C57Bl/6 mouse model of Parkinson's disease assessed as restoration of MPTP-induced weight loss at 30 mg/kg, po administered for 3 consecutive days. The format is functional, organism-based. In short, it runs like this: (§2)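 Male C57Bl/6 mice, 10 weeks old, 23–25 g (n = 5-8 per group). MPTP-HCl 20 mg/kg i.p., given as 4 injections at 2 h intervals. Drug 30 mg/kg/day p.o. for 3 consecutive days spanning MPTP dosing. Vehicle was 12.5% castor oil/ethanol (equal parts) in distilled water. Saline-treated controls.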

For data set [7], the system named is Mus musculus. Description: Anti-parkinson's activity in MPTP-induced C57Bl/6 mouse model of Parkinson's disease assessed as restoration of motor ability by measuring ascending ability to reach stable position at 30 mg/kg, po administered for 3 consecutive days measured 6 days after MPTP injection by coathanger method. It counts as functional, organism-based. Summed up: as §2

In data set [8] the test system is Mus musculus. Nature of the data set: Anti-parkinson's activity in MPTP-induced C57Bl/6 mouse model of Parkinson's disease assessed as restoration of motor ability at 30 mg/kg, po administered for 3 consecutive days measured 6 days after MPTP injection by vertical grid test. It counts as functional, organism-based. Summed up: as §2
Data set [9] relates to Mus musculus. Description: Restoration of MPTP-induced tyrosine hydroxylase enzyme activity loss in C57Bl/6 mouse assessed as enzyme activity loss in DAergic neurons of substantia nigra pars compacta at 30 mg/kg, po administered for 3 consecutive days measured 6 days after MPTP injection by DAB staining based microscopic method. The format is functional. Summed up:
as §2

Data set [10] has as its system Mus musculus. Description: Anti-parkinson's activity in MPTP-induced C57Bl/6 mouse model of Parkinson's disease assessed as restoration of MPTP-induced reduction in TH-immunoreactive fiber density in striatum at 30 mg/kg, po administered for 3 consecutive days measured 6 days after MPTP injection by DAB staining based microscopic method. It counts as functional, organism-based. In short, it runs like this: as §2

Each structure is given as a SMILES string. Activity calls are given as the source filed them. No cut-off for these calls is given here.

On to `Cl.NCCc1ccc(OCc2ccc(C(F)(F)F)cc2)cc1`, for which the figures for the IC50 in data set [1] and in data set [2] were 9 nM and more than 100000 nM, respectively. Also, in data set [3], the Ratio IC50 was more than 11000. The Vmax in data set [4] stood at 5.86 ×10⁷ U/min. In addition, the inhibition constant Ki in data set [5] worked out at 6.88 nM. For the same molecule, the outcome in data set [6], in data set [7], in data set [8] and in data set [10] was Active. The Activity in data set [9] worked out at 38%.

As a reminder, the IC50 is the point on the concentration scale where inhibition reaches its midpoint. Broadly, the Ki is a measure of affinity in units of concentration, obtained from inhibition or displacement.
